Source: PubChem BioAssay
TNF necrop inh: inhibitors of TNF-alpha induced necroptosis in Jurkat FADD-/- cells; Jurkat FADD-/- TNF necroptosis rescue, ATP luminescence, 24 h; 0 = TNF only, 100 = no-TNF cells; activation (protection from cell death), % at 10 µM; 0.068% of 220,000 active; AID 463075;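 active = activation, meaning protection from cell death, of at least 50% relative to plate controls; inactive = activation below 50%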;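 note: necroptosis triggered by 40 ng/mL TNF-alpha added together with compound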
Pf gamet viab: inhibitors of late stage P. falciparum gametocyte viability; P. falciparum stage V gametocytes, ATP luminescence, 24 h; inhibition, % at 10.9 µM; 0.065% of 150,000 active;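 active = inhibition above the mean plus 3 SD of compounds within the control limits, set per campaign, cut at about 38% in these data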;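 note: 0% = DMSO wells and 100% = medium only without gametocytes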
Arbovirus inh: arbovirus infection inhibition; inhibition, % at 10 µM; 0.37% of 200,000 active; AID 1251; arbovirus infection cell-based antiviral screen; in the data active = inhibition above about 30%
zVAD death inh: L929 zVAD cell death inhibition; L929 zVAD necroptosis rescue, ATP luminescence, 24 h; with zVAD 60 µM; viability rescue, % at 10 µM; 0.38% of 220,000 active; AID 1377;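 active = activation, scaled between plate controls, above about 75%, limit read from the data; inactive = activation under that limit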;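 note: 0% = zVAD with DMSO and 100% = DMSO alone without zVAD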
Lipid droplet: hepatic lipid droplet formation modulation | AML12 mouse hepatocytes, oleate lipid droplets, BODIPY imaging | inhibition, % at 6.5 µM | 0.4% of 240,000 active;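 active = lipid droplet intensity inhibited by at least 50%, with more than 500 cells counted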
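Material: mouse AML12 hepatocyte cell line, fixed after treatment; Timing: compound with oleate, overnight; Technique: high-content imaging of BODIPY-stained droplets and DAPI nuclei; Probe or stimulus: oleate, 100 µM final; Dosing: compound at 6.5 µM only.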
zVAD death conf: confirmed blocker of zVAD induced death in L929 cells. activation (protection from necroptosis), % at 10 µM. shares compounds with zVAD death inh. 16% of 760 active. L929 zVAD-induced necroptosis rescue, ATP luminescence, 24 h. AID 463117;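 active = mean protection from necroptosis of at least 50% over duplicate tests; inactive = mean protection below 50%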;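 note: 0% = cells with zVAD alone and 100% = vehicle cells without zVAD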
An asterisk follows results filed as active; / = no result given. Hits are enriched below; roughly 0.91% of the tested compounds scored in any of these assays.

SMILES | TNF necrop inh | Pf gamet viab | Arbovirus inh | zVAD death inh | Lipid droplet | zVAD death conf
Oc1ccccc1N=Cc1c(O)ccc2oc3c(c12)CCCC3 | -21.8 | -2.9 | / | 75.2* | / | 2.2
CCN1CCN(C(=O)CN(CC)S(=O)(=O)c2ccc(F)cc2)CC1 | / | / | / | / | -10.6 | /
CCc1ccc2c(c1)C(=O)C(=O)N2CC(=O)Nc1ccc(NC(=O)c2ccccn2)cc1 | -2.1 | 6.1 | -7.4 | 77.5* | -9.1 | 24.2
O=C(/C=C/c1cccs1)Nc1nc(-c2ccccc2)cs1 | -8.3 | -8.9 | 24.9 | 1.3 | 2.3 | /
Clc1cccc(-c2cc3nc4c(c(NCc5ccco5)n3n2)CCCC4)c1 | -3.5 | / | 33.7* | 0.5 | / | /
Cc1ncoc1C(=O)N1CCCC(CCC(=O)NCc2ccccc2F)C1 (configuration not stated) | 0.5 | -9.6 | -6.4 | -0.5 | 0.0 | /
COc1ccccc1CN1CCCC(CNC(=O)c2cccc3ccccc23)C1 (configuration not stated) | / | / | / | / | -22.6 | /
O=C1NC(=Nc2ccccc2)SC1Cc1ccccc1 (configuration not stated) | 9.0 | -9.1 | 2.4 | 3.6 | -4.6 | /
CC(=O)Nc1ccc(NC(=O)CSc2nnc(C)c(=O)n2N)cc1 | 0.5 | -12.0 | / | 1.0 | -5.5 | /
C/C(=N\NC(=O)c1ccccc1)c1ccc(NC(=O)c2cccs2)cc1 | 2.4 | -16.9 | 25.9 | -0.2 | -18.3 | /
Cc1[nH]c2ccccc2c1/C=N/Nc1ccccn1 | 35.2 | 3.8 | -25.7 | 78.6* | 0.3 | 84.8*
CCN1C(=O)[C@H]2[C@@H](c3ccc(C)cc3)N3C(=O)N(c4cccc(Br)c4)C(=O)[C@@]3(CC(C)C)[C@H]2C1=O | / | -14.2 | / | / | / | /
O=C(CSc1nc2ccccc2c(=O)n1Cc1ccc(Cl)cc1)NCc1cccs1 | 3.4 | 7.5 | -6.0 | 0.2 | -19.6 | /
COc1cc(NC(=S)Nc2ccccn2)c(OC)cc1Cl | 1.5 | 11.9 | -8.3 | 78.8* | 3.0 | 7.3
CCCC(=O)Nc1nc2ccc3nc(C)sc3c2s1 | 4.6 | / | -14.0 | 91.1* | 1.8 | 0.4
N=C1S/C(=C\c2ccc(O)cc2)C(=O)N1c1ccc(F)cc1 | 1.8 | / | -2.1 | 80.4* | 2.8 | 1.4
CCOC(=O)c1nn(-c2ccc(Cl)cc2)c2nc(Nc3ccccc3)cc(=O)n12 | 0.9 | / | 41.9* | 0.4 | -5.2 | /
O=C(N/N=C\c1ccc(Cl)cc1)c1sccc1-n1cccc1 | -0.4 | -9.8 | -8.5 | 6.3 | / | /
O=C(CCl)Nc1ccccc1C(=O)NCc1ccccc1 | -5.5 | 0.2 | 16.7 | -0.8 | -6.2 | /
CCN(CC)CCCC(C)NC(=O)c1cccc(S(=O)(=O)N2CCc3ccccc32)c1 (configuration not stated) | 1.2 | -22.5 | 16.6 | 1.0 | 9.8 | /
O=C1CC(N2CCC(Cc3ccccc3)CC2)C(=O)N1CCc1ccccc1 (configuration not stated) | 0.9 | / | 30.4* | 0.6 | -10.2 | /
O=C(O)Cn1cc(CN2CCOCC2)c2ccccc21 | / | / | / | / | 2.5 | /
COc1ccc(OC)c(NC(=S)N2CCN(Cc3ccccc3)CC2)c1 | 1.9 | 0.0 | 0.2 | 1.2 | 1.7 | /
COc1ccc(Cn2c(C)c(C)c(C#N)c2NC(=O)Nc2ccc(Cl)cc2)cc1 | -0.9 | / | -4.9 | 0.0 | / | /
COc1ccc(NC(=O)c2ccc(OC(=S)N(C)c3ccc(OC)cc3)cc2)cc1 | 68.0* | / | -9.4 | 0.5 | / | /
SMILES | TNF necrop inh | Pf gamet viab | Arbovirus inh | zVAD death inh | Lipid droplet | zVAD death conf
CCNC(=O)NC(=O)C(C)OC(=O)c1ccc(-n2nc(SC)sc2=S)cc1 (configuration not stated) | 3.5 | / | 8.5 | 82.3* | -24.0 | 38.5
Cc1cc2nc(=O)c(/C=C3\C=Nc4ccccc43)c(N)n2o1 | 1.5 | 5.7 | / | 1.0 | 31.0 | /
O=c1[nH]c2ccccc2nc1/C=C/c1ccc(O)cc1 | -6.2 | -9.4 | -25.0 | 81.4* | -16.5 | 82.2*
Cc1nc2c(ccc3nc(NC(=O)C4CC4)sc32)s1 | 1.3 | -15.8 | -19.8 | 80.3* | 26.1 | 18.0
O=C(Nc1ccc2c(c1)ncn2C1CCCCC1)c1ccco1 | 0.8 | -12.3 | -2.3 | 82.1* | / | 3.2
O=c1[nH]c2ccccc2nc1/C=C/c1ccccc1 | 1.1 | 0.3 | -0.9 | 78.1* | 19.6 | 29.3
CCN(c1ccc(OC)cc1)S(=O)(=O)c1nnc(NC(=O)CC(C)C)s1 | / | / | / | / | -2.9 | /
CCOC(=O)c1nn(-c2ccccc2C)c2nc(Nc3ccccc3)cc(=O)n12 | 0.1 | 1.2 | 7.0 | -0.6 | 5.6 | /
COCCn1c(-c2ccc(Cl)cc2)cnc1SCC(=O)NCc1cccs1 | -4.6 | -1.2 | 58.1* | -0.6 | / | /
CCC(=O)Nc1nc2ccc3sc(C)nc3c2s1 | -4.0 | -26.9 | -11.1 | 79.1* | 1.7 | 8.2
O=C1CC(/C=C/c2ccc(Cl)cc2)=Nc2ccccc2N1 | -0.7 | -15.6 | 7.9 | 76.6* | 3.7 | 1.3
COc1ccc(C)cc1S(=O)(=O)N(CC(=O)Nc1cccc([N+](=O)[O-])c1)c1cc(C)cc(C)c1 | -4.8 | -14.6 | -9.0 | -0.2 | -26.0 | /
COc1cccc(C2C=C(c3cccs3)Nc3ncnn32)c1OC (configuration not stated) | -0.3 | / | -6.8 | -0.3 | / | /
COc1ccc(/C=N/Nc2ccccn2)cc1OC | 53.5* | 2.8 | / | 87.8* | 2.4 | 88.7*
O=C(NNC(=O)c1cccs1)c1ccc([N+](=O)[O-])cc1 | 0.1 | -24.6 | 34.7* | -0.8 | -4.2 | /
COC(C(=O)Nc1ccc(F)c(F)c1)c1ccccc1 (configuration not stated) | 98.7* | 5.0 | / | 13.3 | / | /
Cc1cccc(OCCCC(=O)Nc2nccs2)c1 | 9.2 | / | / | 89.1* | / | 2.6
CCOC(=O)CC(=O)COc1nc2cc3c(nc2o1)CCCC3 | / | / | / | / | -1.8 | /
O=C(/C=C/c1ccccc1)NC1CCS(=O)(=O)C1 (configuration not stated) | 1.5 | 63.0* | -10.9 | 0.2 | 9.1 | /
COc1ccc(C(=O)NCC(=O)N/N=C/c2ccc(C)o2)cc1OC | / | / | / | / | -7.3 | /
CCOc1ccc2nc(NC(=O)C3CCCN(S(=O)(=O)c4cccs4)C3)sc2c1 (configuration not stated) | 1.1 | 12.5 | -4.3 | 88.3* | 31.4 | 5.1
O=C(Nc1nccs1)c1ccc(CSc2nnnn2-c2ccccc2)cc1 | 14.4 | 23.0 | -21.5 | 87.3* | 1.2 | 89.3*
CCN(CC)C1CC(=O)N(c2cccc(Cl)c2)C1=O (configuration not stated) | / | 4.3 | / | / | 0.0 | /
COc1cc(/C=N/Nc2ccccn2)ccc1O | 42.8 | -3.2 | / | 87.0* | 18.4 | 74.7*
O=C(c1ccco1)N1CCN(C(=S)NCc2ccc(F)cc2)CC1 | / | / | / | / | 0.7 | /
O=C(c1cc(-c2ccc(O)cc2)on1)N1CCc2ccccc2C1 | -2.3 | / | -22.6 | 2.4 | / | /
COC(=O)Cc1[nH]nc2c1C(c1c[nH]c3ccccc13)C(C#N)=C(N)O2 (configuration not stated) | -7.6 | / | -5.3 | 0.8 | / | /
COc1ccc(C)cc1NC(=O)CSc1nc2ccccc2nc1N1CC(C)OC(C)C1 (configuration not stated) | / | / | / | / | -16.7 | /
CCOC(=O)/C=C1\Nc2ccccc2OC1=O | 9.5 | -15.5 | -0.9 | 94.0* | -31.0 | 2.7
CC1CN(C(=O)Cn2cc(SCC(=O)N3CCOCC3)c3ccccc32)CC(C)O1 (configuration not stated) | / | / | / | / | -10.1 | /
